Source: the M2OR odorant receptor database
Where a chain is given by its changes, count along the chain named.

Experiments:
Details in all cases: stereoisomer not certain
O5AN1 = tested on: T1, O5AN1
T1 sequence (whole entry): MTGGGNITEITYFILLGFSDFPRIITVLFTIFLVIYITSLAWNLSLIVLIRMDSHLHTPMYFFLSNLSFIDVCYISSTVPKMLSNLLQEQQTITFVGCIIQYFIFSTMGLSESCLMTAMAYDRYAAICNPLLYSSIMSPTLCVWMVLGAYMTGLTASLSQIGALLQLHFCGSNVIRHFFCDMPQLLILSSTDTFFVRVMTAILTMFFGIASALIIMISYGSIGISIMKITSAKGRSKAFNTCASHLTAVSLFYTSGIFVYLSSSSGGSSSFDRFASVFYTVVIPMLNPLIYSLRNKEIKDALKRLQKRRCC
Procedure, shortened: (§1)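 Transient luciferase assays in mammalian cell lines were common, though methods varied by source. The values come from published papers and their supplementary material, with extra details from the original authors when needed. Responsive refers to a measured signal the original authors judged statistically different from baseline, and non-responsive (inactive) to the remainder.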

OR10A2 (Homo sapiens) = biological target: T2, OR10A2 (Homo sapiens) (UniProt Q9H208)
T2 sequence (whole entry): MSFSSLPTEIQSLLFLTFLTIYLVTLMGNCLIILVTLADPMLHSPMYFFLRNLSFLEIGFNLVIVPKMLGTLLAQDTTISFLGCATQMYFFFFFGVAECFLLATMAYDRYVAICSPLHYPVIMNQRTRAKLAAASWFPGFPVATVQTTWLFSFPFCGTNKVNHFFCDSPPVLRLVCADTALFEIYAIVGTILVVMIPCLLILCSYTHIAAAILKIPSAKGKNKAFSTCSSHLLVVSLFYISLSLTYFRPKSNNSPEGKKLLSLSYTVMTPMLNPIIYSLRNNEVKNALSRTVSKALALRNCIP
Procedure, shortened: as §1

O56A4 I247V = tested on: T3, O56A4 I247V
T3 sequence (whole entry): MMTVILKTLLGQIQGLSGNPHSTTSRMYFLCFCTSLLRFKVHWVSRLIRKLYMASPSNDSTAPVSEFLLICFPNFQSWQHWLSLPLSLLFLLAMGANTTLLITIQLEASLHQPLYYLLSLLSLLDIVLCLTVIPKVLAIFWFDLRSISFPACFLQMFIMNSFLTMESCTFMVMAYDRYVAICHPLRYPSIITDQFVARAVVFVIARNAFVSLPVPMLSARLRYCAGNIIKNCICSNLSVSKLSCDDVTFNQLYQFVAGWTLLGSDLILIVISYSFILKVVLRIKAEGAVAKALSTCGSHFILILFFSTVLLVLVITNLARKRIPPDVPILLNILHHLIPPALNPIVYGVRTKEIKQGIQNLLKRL
Procedure, shortened: as §1

O56A4 = tested on: T4, O56A4
T4 sequence (whole entry): T3 sequence (whole entry) with V247I
Procedure, shortened: as §1

O56A5 V104L = tested on: T5, O56A5 V104L
T5 sequence (whole entry): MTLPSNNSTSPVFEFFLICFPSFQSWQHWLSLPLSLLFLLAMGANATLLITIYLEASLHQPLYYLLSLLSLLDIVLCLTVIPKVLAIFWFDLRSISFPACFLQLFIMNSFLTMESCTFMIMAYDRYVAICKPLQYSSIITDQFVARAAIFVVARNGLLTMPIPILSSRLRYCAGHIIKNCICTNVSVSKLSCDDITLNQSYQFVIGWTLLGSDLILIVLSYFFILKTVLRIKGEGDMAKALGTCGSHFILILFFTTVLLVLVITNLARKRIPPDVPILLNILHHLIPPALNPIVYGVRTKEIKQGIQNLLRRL
Procedure, shortened: as §1

O56B1 C106R L214F = tested on: T6, O56B1 C106R L214F
T6 sequence (whole entry): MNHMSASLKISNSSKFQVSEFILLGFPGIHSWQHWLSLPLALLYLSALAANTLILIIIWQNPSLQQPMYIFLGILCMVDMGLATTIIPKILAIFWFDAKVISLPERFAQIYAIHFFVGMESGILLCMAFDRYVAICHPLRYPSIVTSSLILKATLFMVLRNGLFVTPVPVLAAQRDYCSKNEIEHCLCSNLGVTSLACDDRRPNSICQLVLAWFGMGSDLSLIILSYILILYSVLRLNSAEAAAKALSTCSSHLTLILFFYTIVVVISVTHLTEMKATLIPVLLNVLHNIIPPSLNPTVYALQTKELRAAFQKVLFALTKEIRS
Procedure, shortened: as §1

O56B1 L214F = tested on: T7, O56B1 L214F
T7 sequence (whole entry): T6 sequence (whole entry) with R106C
Procedure, shortened: as §1

O56B4 = tested on: T8, O56B4
T8 sequence (whole entry): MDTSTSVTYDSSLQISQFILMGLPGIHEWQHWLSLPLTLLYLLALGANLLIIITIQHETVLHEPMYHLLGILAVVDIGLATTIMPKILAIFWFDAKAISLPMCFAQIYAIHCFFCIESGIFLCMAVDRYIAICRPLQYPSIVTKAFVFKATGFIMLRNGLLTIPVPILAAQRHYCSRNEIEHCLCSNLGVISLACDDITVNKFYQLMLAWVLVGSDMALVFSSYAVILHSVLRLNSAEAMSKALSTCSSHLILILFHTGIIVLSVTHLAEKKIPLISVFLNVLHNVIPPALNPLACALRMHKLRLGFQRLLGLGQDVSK
Procedure, shortened: as §1

O5AC2 = tested on: T9, O5AC2
T9 sequence (whole entry): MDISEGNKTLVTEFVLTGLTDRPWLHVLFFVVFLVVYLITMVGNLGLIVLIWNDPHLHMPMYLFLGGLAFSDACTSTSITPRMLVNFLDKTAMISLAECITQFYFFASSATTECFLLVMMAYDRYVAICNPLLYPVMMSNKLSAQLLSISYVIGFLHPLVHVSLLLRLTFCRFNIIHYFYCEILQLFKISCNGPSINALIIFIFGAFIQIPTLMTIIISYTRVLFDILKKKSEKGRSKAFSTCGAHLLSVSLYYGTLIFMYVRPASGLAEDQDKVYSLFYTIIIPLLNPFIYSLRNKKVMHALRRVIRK
Procedure, shortened: as §1

O5AK2 M92I = tested on: T10, O5AK2 M92I
T10 sequence (whole entry): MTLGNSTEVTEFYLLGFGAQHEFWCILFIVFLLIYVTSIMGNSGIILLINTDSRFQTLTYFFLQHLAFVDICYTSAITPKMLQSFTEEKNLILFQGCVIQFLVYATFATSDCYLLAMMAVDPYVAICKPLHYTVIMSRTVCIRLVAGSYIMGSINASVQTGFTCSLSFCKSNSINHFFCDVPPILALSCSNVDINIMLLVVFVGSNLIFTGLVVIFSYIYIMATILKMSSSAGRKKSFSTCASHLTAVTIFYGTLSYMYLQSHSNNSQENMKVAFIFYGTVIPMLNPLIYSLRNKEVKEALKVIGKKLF
Procedure, shortened: as §1

O5AN1 C142Y L289F = tested on: T11, O5AN1 C142Y L289F
T11 sequence (whole entry): T1 sequence (whole entry) with T26K, C142Y, S159F, S190C, R197Q, I214V, S221Y, L289F, R309K
Procedure, shortened: as §1

O5AN1 L289F = tested on: T12, O5AN1 L289F
T12 sequence (whole entry): T1 sequence (whole entry) with T26K, S159F, S190C, R197Q, I214V, S221Y, L289F, R309K
Procedure, shortened: as §1

O5AP2 A105T = tested on: T13, O5AP2 A105T
T13 sequence (whole entry): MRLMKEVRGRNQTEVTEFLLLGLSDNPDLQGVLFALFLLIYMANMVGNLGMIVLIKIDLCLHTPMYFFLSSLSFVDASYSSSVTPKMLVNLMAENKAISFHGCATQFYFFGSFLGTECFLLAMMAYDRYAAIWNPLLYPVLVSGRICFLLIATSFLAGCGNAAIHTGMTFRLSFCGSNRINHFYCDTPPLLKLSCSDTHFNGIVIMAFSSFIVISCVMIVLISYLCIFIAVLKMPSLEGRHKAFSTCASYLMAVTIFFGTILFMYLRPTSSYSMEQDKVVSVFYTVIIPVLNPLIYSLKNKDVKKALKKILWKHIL
Procedure, shortened: as §1

O5AU1 = tested on: T14, O5AU1
T14 sequence (whole entry): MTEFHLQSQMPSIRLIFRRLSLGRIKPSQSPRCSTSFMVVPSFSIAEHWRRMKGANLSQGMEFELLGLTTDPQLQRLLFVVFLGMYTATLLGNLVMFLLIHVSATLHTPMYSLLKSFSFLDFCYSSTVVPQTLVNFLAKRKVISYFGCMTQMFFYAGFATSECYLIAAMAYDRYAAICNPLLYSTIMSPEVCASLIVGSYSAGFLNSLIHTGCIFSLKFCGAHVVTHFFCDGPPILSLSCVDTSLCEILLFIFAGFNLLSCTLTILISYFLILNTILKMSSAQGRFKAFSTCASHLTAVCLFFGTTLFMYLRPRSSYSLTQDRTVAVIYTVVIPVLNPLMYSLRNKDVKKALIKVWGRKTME
Procedure, shortened: as §1

O5H14 = tested on: T15, O5H14
T15 sequence (whole entry): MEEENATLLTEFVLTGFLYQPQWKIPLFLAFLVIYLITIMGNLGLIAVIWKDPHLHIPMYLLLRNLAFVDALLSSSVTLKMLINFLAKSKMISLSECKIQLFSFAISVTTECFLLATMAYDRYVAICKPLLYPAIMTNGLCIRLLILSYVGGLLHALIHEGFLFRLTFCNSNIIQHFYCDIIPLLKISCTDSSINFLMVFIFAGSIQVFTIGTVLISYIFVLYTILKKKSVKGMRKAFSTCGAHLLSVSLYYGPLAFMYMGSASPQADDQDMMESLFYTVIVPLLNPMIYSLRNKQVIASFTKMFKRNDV
Procedure, shortened: as §1

O5H15 V108I S148T T167S = tested on: T16, O5H15 V108I S148T T167S
T16 sequence (whole entry): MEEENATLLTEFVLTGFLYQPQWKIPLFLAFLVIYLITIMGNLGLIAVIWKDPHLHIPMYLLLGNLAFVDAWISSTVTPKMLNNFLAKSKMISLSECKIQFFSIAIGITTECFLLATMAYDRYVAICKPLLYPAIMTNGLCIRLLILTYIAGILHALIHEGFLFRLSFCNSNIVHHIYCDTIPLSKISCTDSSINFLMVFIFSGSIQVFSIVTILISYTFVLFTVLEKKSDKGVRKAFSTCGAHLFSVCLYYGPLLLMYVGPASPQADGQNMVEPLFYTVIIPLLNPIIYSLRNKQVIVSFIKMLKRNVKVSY
Procedure, shortened: as §1

O6C65 T222A = tested on: T17, O6C65 T222A
T17 sequence (whole entry): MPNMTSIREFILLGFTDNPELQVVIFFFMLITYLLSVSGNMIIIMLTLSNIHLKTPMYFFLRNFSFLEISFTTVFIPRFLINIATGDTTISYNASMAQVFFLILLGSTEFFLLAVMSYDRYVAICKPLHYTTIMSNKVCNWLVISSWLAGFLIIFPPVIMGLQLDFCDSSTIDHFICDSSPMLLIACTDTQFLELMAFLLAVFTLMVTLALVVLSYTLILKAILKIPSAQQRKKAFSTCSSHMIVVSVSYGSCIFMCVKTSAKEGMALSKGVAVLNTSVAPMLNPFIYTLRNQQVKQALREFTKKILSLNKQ
Procedure, shortened: as §1

O6C70 L181P = tested on: T18, O6C70 L181P
T18 sequence (whole entry): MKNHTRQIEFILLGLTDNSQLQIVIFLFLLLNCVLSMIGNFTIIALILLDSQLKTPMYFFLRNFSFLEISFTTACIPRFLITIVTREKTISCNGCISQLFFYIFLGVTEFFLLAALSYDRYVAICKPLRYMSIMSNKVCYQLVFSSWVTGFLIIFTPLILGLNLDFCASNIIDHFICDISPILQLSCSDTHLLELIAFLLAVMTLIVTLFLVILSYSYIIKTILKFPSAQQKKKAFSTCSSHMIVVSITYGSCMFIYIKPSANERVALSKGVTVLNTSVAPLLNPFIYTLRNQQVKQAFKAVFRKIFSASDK
Procedure, shortened: as §1

O7E24 S193F P242S = tested on: T19, O7E24 S193F P242S
T19 sequence (whole entry): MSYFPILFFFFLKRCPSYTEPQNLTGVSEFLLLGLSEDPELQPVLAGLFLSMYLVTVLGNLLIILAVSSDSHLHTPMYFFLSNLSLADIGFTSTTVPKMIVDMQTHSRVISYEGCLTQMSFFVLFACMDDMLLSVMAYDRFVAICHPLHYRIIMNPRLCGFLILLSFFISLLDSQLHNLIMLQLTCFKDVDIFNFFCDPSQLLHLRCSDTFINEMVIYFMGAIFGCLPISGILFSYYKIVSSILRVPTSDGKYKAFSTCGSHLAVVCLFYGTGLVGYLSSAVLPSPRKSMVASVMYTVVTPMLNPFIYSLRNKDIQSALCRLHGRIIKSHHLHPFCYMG
Procedure, shortened: as §1

O7E24 = tested on: T20, O7E24
T20 sequence (whole entry): T19 sequence (whole entry) with F193S
Procedure, shortened: as §1
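Further: active if original authors judged signal statistically different from baseline.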

Compound	odorant receptor agonist call (O5AN1)	odorant receptor agonist call (OR10A2 (Homo sapiens))	odorant receptor agonist call (O56A4 I247V)	odorant receptor agonist call (O56A4)	odorant receptor agonist call (O56A5 V104L)	odorant receptor agonist call (O56B1 C106R L214F)	odorant receptor agonist call (O56B1 L214F)	odorant receptor agonist call (O56B4)	odorant receptor agonist call (O5AC2)	odorant receptor agonist call (O5AK2 M92I)	odorant receptor agonist call (O5AN1 C142Y L289F)	odorant receptor agonist call (O5AN1 L289F)	odorant receptor agonist call (O5AP2 A105T)	odorant receptor agonist call (O5AU1)	odorant receptor agonist call (O5H14)	odorant receptor agonist call (O5H15 V108I S148T T167S)	odorant receptor agonist call (O6C65 T222A)	odorant receptor agonist call (O6C70 L181P)	odorant receptor agonist call (O7E24 S193F P242S)	odorant receptor agonist call (O7E24)
CC(=O)c1c(C)c([N+](=O)[O-])c(C(C)(C)C)c([N+](=O)[O-])c1C	active	inactive																		
CC1=NC(C)C(C)S1 (stereo unspecified)		inactive	inactive	inactive	inactive	inactive	inactive	inactive	inactive	inactive	inactive	inactive	inactive	inactive	inactive	inactive	inactive	inactive	inactive	inactive
